Test results reported in ChEMBL document CHEMBL5260806, “Hydrogen peroxide activated quinone methide precursors with enhanced DNA cross-linking capability and cytotoxicity towards cancer cells” (Eur J Med Chem, 2017).

How the values were obtained:
[1] = Toxicity in healthy human lymphocytes assessed as reduction in cell viability at 10 uM after 24 hrs by Annexin/PI staining based fluorescence assay; conditions: lymphocyte
Summary of the method: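 Normal donor lymphocytes (n=2) isolated from peripheral blood by Ficoll-hypaque, in RPMI with 10% autologous plasma. Exposed to 10 µM for 24 h; % viable cells by annexin/PI binding.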

A549 = experiment: Anticancer activity against human A549 cells assessed as cell growth inhibition at 10 uM incubated for 48 hrs by sulforhodamine B assay; assay type: functional; conditions: read-out: GI
Summary of the method: (§1)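 NCI-60 screen: cell lines grown in RPMI 1640 with 5% FBS and 2 mM L-glutamine, plated in 96-well plates at 5,000–40,000 cells/well depending on doubling time. Each line has one single-dose arm at 10 µM and one dose-response arm giving GI50.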

NCI-H226 = experiment: Anticancer activity against human NCI-H226 cells assessed as cell growth inhibition at 10 uM incubated for 48 hrs by sulforhodamine B assay; assay type: functional; conditions: read-out: GI
Summary of the method: (§2)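 NCI DTP 60-cell-line screen run at National Cancer Institute. Cells grown in RPMI 1640 with 5% fetal bovine serum and 2 mM L-glutamine, seeded at 5,000–40,000 cells/well depending on doubling time. Single-dose screen at 10 µM gives growth percentage; dose-response series gives GI50.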

NCI-H460 = experiment: Anticancer activity against human NCI-H460 cells assessed as cell growth inhibition at 10 uM incubated for 48 hrs by sulforhodamine B assay; assay type: functional; conditions: read-out: GI; summary of the method: as §2
COLO 205 = experiment: Anticancer activity against human COLO 205 cells assessed as cell growth inhibition at 10 uM incubated for 48 hrs by sulforhodamine B assay; assay type: functional; conditions: read-out: GI; summary of the method: as §1
HCT-116 = experiment: Anticancer activity against human HCT-116 cells assessed as cell growth inhibition at 10 uM incubated for 48 hrs by sulforhodamine B assay; assay type: functional; conditions: read-out: GI; summary of the method: as §1
HT-29 = experiment: Anticancer activity against human HT-29 cells assessed as cell growth inhibition at 10 uM incubated for 48 hrs by sulforhodamine B assay; assay type: functional; conditions: read-out: GI; summary of the method: as §1
SF-295 = experiment: Anticancer activity against human SF-295 cells assessed as cell growth inhibition at 10 uM incubated for 48 hrs by sulforhodamine B assay; assay type: functional; conditions: read-out: GI; summary of the method: as §2
U-251 [2] = experiment: Anticancer activity against human U-251 cells assessed as cell growth inhibition at 10 uM incubated for 48 hrs by sulforhodamine B assay; assay type: functional; conditions: read-out: GI
OVCAR-4 = experiment: Anticancer activity against human OVCAR-4 cells assessed as cell growth inhibition at 10 uM incubated for 48 hrs by sulforhodamine B assay; assay type: functional; conditions: read-out: GI; summary of the method: as §2
OVCAR-5 [3] = experiment: Anticancer activity against human OVCAR-5 cells assessed as cell growth inhibition at 10 uM incubated for 48 hrs by sulforhodamine B assay; assay type: functional; conditions: read-out: GI; summary of the method: as §2
ACHN [4] = experiment: Anticancer activity against human ACHN cells assessed as cell growth inhibition at 10 uM incubated for 48 hrs by sulforhodamine B assay; assay type: functional; conditions: read-out: GI; summary of the method: as §1
RXF 393 [5] = experiment: Anticancer activity against human RXF 393 cells assessed as cell growth inhibition at 10 uM incubated for 48 hrs by sulforhodamine B assay; assay type: functional; conditions: read-out: GI; summary of the method: as §2
MCF7 = experiment: Anticancer activity against human MCF7 cells assessed as cell growth inhibition at 10 uM incubated for 48 hrs by sulforhodamine B assay; assay type: functional; conditions: read-out: GI; summary of the method: as §2
MDA-MB-231 [6] = experiment: Anticancer activity against human MDA-MB-231 cells assessed as cell growth inhibition at 10 uM incubated for 48 hrs by sulforhodamine B assay; assay type: functional; conditions: read-out: GI; summary of the method: as §2
BT-549 = experiment: Anticancer activity against human BT-549 cells assessed as cell growth inhibition at 10 uM incubated for 48 hrs by sulforhodamine B assay; assay type: functional; conditions: read-out: GI; summary of the method: as §1
MDA-MB-468 = experiment: Anticancer activity against human MDA-MB-468 cells assessed as cell growth inhibition at 10 uM incubated for 48 hrs by sulforhodamine B assay; assay type: functional; conditions: read-out: GI; summary of the method: as §2
Malme-3M = experiment: Anticancer activity against human Malme-3M cells assessed as cell growth inhibition at 10 uM incubated for 48 hrs by sulforhodamine B assay; assay type: functional; conditions: read-out: GI; summary of the method: as §2
CCRF-CEM = experiment: Anticancer activity against human CCRF-CEM cells assessed as cell growth inhibition incubated for 48 hrs by sulforhodamine B assay; assay type: functional; summary of the method: as §1
NCI-H23 = experiment: Anticancer activity against human NCI-H23 cells assessed as cell growth inhibition incubated for 48 hrs by sulforhodamine B assay; assay type: functional; summary of the method: as §2
NCI-H322M = experiment: Anticancer activity against human NCI-H322M cells assessed as cell growth inhibition incubated for 48 hrs by sulforhodamine B assay; assay type: functional; summary of the method: as §2
HCT-15 = experiment: Anticancer activity against human HCT-15 cells assessed as cell growth inhibition incubated for 48 hrs by sulforhodamine B assay; assay type: functional; summary of the method: as §1
SF-539 = experiment: Anticancer activity against human SF-539 cells assessed as cell growth inhibition incubated for 48 hrs by sulforhodamine B assay; assay type: functional; summary of the method: as §2
U-251 [7] = experiment: Anticancer activity against human U-251 cells assessed as cell growth inhibition incubated for 48 hrs by sulforhodamine B assay; assay type: functional
OVCAR-5 [8] = experiment: Anticancer activity against human OVCAR-5 cells assessed as cell growth inhibition incubated for 48 hrs by sulforhodamine B assay; assay type: functional; summary of the method: as §2
A498 = experiment: Anticancer activity against human A498 cells assessed as cell growth inhibition incubated for 48 hrs by sulforhodamine B assay; assay type: functional; summary of the method: as §1
ACHN [9] = experiment: Anticancer activity against human ACHN cells assessed as cell growth inhibition incubated for 48 hrs by sulforhodamine B assay; assay type: functional; summary of the method: as §1
RXF 393 [10] = experiment: Anticancer activity against human RXF 393 cells assessed as cell growth inhibition incubated for 48 hrs by sulforhodamine B assay; assay type: functional; summary of the method: as §2
PC-3 = experiment: Anticancer activity against human PC-3 cells assessed as cell growth inhibition incubated for 48 hrs by sulforhodamine B assay; assay type: functional; summary of the method: as §2
MDA-MB-231 [11] = experiment: Anticancer activity against human MDA-MB-231 cells assessed as cell growth inhibition incubated for 48 hrs by sulforhodamine B assay; assay type: functional; summary of the method: as §2
Hs-578T = experiment: Anticancer activity against human Hs-578T cells assessed as cell growth inhibition incubated for 48 hrs by sulforhodamine B assay; assay type: functional; summary of the method: as §1
T47D = experiment: Anticancer activity against human T47D cells assessed as cell growth inhibition incubated for 48 hrs by sulforhodamine B assay; assay type: functional
HOP-62 = experiment: Anticancer activity against human HOP-62 cells assessed as cell growth inhibition incubated for 48 hrs by sulforhodamine B assay; assay type: functional; summary of the method: as §1
HOP-92 = experiment: Anticancer activity against human HOP-92 cells assessed as cell growth inhibition incubated for 48 hrs by sulforhodamine B assay; assay type: functional; summary of the method: as §1
CAKI-1 = experiment: Anticancer activity against human CAKI-1 cells assessed as cell growth inhibition at 10 uM incubated for 48 hrs by sulforhodamine B assay; assay type: functional; conditions: read-out: GI; summary of the method: as §1
UO-31 = experiment: Anticancer activity against human UO-31 cells assessed inhibition of cell growth after 48 hrs by CellTiter-Glo luminescent assay; assay type: functional, cell-based; conditions: UO-31, 48 h
Summary of the method: (§3)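 Renal lines grown in RPMI 1640 with 5% FBS and 2 mM L-glutamine, seeded into 384-well plates at 5,000–10,000 cells/well, held 2–3 h at 37 °C, 5% CO2. DMSO stocks (20 mM) serially halved ten times and added at 1:100. Cells exposed 48 h at 37 °C; CellTiter-Glo added, 10 min at room temperature, luminescence read.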

TK-10 = experiment: Anticancer activity against human TK-10 cells assessed inhibition of cell growth after 48 hrs by CellTiter-Glo luminescent assay; assay type: functional, cell-based; conditions: TK-10, 48 h; summary of the method: as §3
DNA = experiment: Induction of [32P]-labeled 49-mer oligonucleotide duplex DNA 25 (unknown origin) interstrand cross-linking at 2 mM for 48 hrs in presence of 2mM H2O2 by PAGE; assay type: functional

COc1cc(CBr)c(B2OC(C)(C)C(C)(C)O2)c(CBr)c1
16200 nM: IC50 (TK-10)
< 50%: inhibition of growth at 10 µM (A549) | inhibition of growth at 10 µM (NCI-H226) | inhibition of growth at 10 µM (NCI-H460) | inhibition of growth at 10 µM (COLO 205) | inhibition of growth at 10 µM (HCT-116) | inhibition of growth at 10 µM (HT-29) | inhibition of growth at 10 µM (SF-295) | inhibition of growth at 10 µM (U-251 [2]) | inhibition of growth at 10 µM (OVCAR-4) | inhibition of growth at 10 µM (OVCAR-5 [3]) | inhibition of growth at 10 µM (ACHN [4]) | inhibition of growth at 10 µM (RXF 393 [5]) | inhibition of growth at 10 µM (MCF7) | inhibition of growth at 10 µM (MDA-MB-231 [6]) | inhibition of growth at 10 µM (BT-549) | inhibition of growth at 10 µM (MDA-MB-468) | inhibition of growth at 10 µM (Malme-3M) | inhibition of growth at 10 µM (CAKI-1)
10800 nM: IC50 (UO-31)
Non-Toxic: Activity [1]
2000 nM: GI50 (CCRF-CEM) | GI50 (NCI-H23) | GI50 (NCI-H322M) | GI50 (HCT-15) | GI50 (SF-539) | GI50 (U-251 [7]) | GI50 (OVCAR-5 [8]) | GI50 (A498) | GI50 (ACHN [9]) | GI50 (RXF 393 [10]) | GI50 (PC-3) | GI50 (MDA-MB-231 [11]) | GI50 (Hs-578T) | GI50 (T47D) | GI50 (HOP-62) | GI50 (HOP-92)
36%: Activity (DNA)
